This is an account of results in ChEMBL document CHEMBL1933058, “5-(2-amino-pyrimidin-4-yl)-1H-pyrrole and 2-(2-amino-pyrimidin-4-yl)-1,5,6,7-tetrahydro-pyrrolo[3,2-c]pyridin-4-one derivatives as new classes of selective and orally available Polo-like kinase 1 inhibitors” (Bioorg Med Chem Lett, 2012).

pIC50: −log10 of the molar value. Calls of active or inactive are those of the source. The calls are words filed in the database; no cut-off is given here.

Data set [1] deals with Cyclin-dependent kinase 2/cyclin A (Homo sapiens, UniProt P24941). The experiment in a line: Inhibition of CDK2/cyclin A. The format is protein-complex assay.
For data set [2], the target named is Serine/threonine-protein kinase PLK3 (Homo sapiens, UniProt Q9H4B4). Nature of the data set: Inhibition of PLK3.
The target in another data set is T1, Aurora kinase A (Homo sapiens, UniProt O14965).
T1 sequence (O14965 whole entry): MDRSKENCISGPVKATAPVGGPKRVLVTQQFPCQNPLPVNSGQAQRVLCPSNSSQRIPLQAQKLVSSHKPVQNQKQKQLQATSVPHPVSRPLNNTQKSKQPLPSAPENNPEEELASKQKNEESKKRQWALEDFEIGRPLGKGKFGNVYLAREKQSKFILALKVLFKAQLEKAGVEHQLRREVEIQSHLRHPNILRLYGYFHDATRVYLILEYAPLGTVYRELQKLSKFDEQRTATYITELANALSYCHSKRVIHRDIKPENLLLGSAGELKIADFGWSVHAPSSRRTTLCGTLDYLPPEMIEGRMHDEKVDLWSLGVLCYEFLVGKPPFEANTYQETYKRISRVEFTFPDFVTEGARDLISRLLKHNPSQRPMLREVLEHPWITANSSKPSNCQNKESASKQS
Nature of the data set: Inhibition of Aurora-A.

The target in data set [3] is Serine/threonine-protein kinase PLK2 (Homo sapiens, UniProt Q9NYY3). The experiment in a line: Inhibition of PLK2.
Data set [4] has as its system A2780. Nature of the data set: Antiproliferative activity against human A2780 cells. The format is functional, cell-based.
Data set [5] has as its target Serine/threonine-protein kinase PLK1 (Homo sapiens, UniProt P53350). Nature of the data set: Inhibition of PLK1.
Data set [6] deals with A2780. Nature of the data set: Induction of apoptosis in human A2780 cells assessed as PARP cleavage at 5 uM after 24 hrs by Western blotting analysis. Type of data set: functional, cell-based. The method, boiled down: (§1)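 A2780 cells were treated for 24 h at 0.05, 0.5 and 5 µM, with nocodazole as positive control. Lysates were immunoblotted for pSer10 histone H3, pThr199 nucleophosmin, cyclin B1, cyclin A, PARP cleavage and caspase 3 activation.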
Background: A western blot detects proteins with antibodies after separation by electrophoresis.

Data set [7] deals with A2780. Nature of the data set: Cell cycle arrest in human A2780 cells assessed as accumulation at G2/M phase at 0.05 to 5 uM after 24 hrs by FACS analysis. The format is functional, cell-based. The method, boiled down:
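A2780 cells were exposed for 24 h to 0.05, 0.5 or 5 µM. Cell-cycle distribution was read by flow cytometry (FACS), scoring G2-M accumulation. Nocodazole-treated cells served as positive control.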
For orientation: Flow cytometry measures light scatter and fluorescence of single cells or particles in a stream.

Data set [8] relates to A2780. Nature of the data set: Cell cycle arrest in human A2780 cells assessed as reduction of phospho Ser46 TCTP level at 0.05 to 5 uM after 1 hr by Western blotting analysis. The format is functional, cell-based. An outline of the steps: (§2)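 A2780 cells got 1 h exposure at 0.05, 0.5 and 5 µM, with nocodazole-treated cells as comparator. Western blot was used to probe the PLK1 substrate marker pSer46 TCTP and the mitotic marker pSer10 histone H3.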

The subject of data set [9] is A2780. Nature of the data set: Induction of apoptosis in human A2780 cells assessed as caspase3 activation at 5 uM after 24 hrs by Western blotting analysis. The format is functional, cell-based. The method, boiled down:
as §1

Data set [10] relates to A2780. The experiment in a line: Cell cycle arrest in human A2780 cells assessed as induction of phospho Thr199 nucleophosmin level after 24 hrs by Western blotting analysis. The format is functional, cell-based. An outline of the steps:
as §1

The subject of data set [11] is A2780. The experiment in a line: Cell cycle arrest in human A2780 cells assessed as increase of phospho Ser10 histone H3 level after 24 hrs by Western blotting analysis. Type of data set: functional, cell-based. An outline of the steps:
as §1

For data set [12], the system named is A2780. Nature of the data set: Cell cycle arrest in human A2780 cells assessed as increase of phospho Ser10 histone H3 level at 0.05 to 5 uM after 1 hr by Western blotting analysis. Type of data set: functional, cell-based. An outline of the steps:
as §2

The nature of data set [13]: Terminal half life in Nu/Nu Balb Harlan mouse at 10 mg/kg, po. As to conditions: in vivo, read-out: beta t1/2 (converted). More on the design: dose 10 mg/kg, route oral. Type of data set: ADME, organism-based.
A short description of data set [14]: Clearance in Nu/Nu Balb Harlan mouse at 10 mg/kg, iv. Type of data set: ADME, organism-based. More on the design: dose 10 mg/kg, route intravenous. As to conditions: in vivo. An outline of the steps:
(§3)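 Male Balb Nu/Nu mice (Harlan) received a single 10 mg/kg intravenous dose, n = 3 animals per study. Vehicle was either trifluoroacetate salt in dextrose or free base in 50% PEG 400/glucosate, depending on compound. Parameters were reported as mean ± standard deviation.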

A short description of data set [15]: Half life in Nu/Nu Balb Harlan mouse at 10 mg/kg, iv. Type of data set: ADME, organism-based. Details: dose 10 mg/kg, route intravenous. The settings on record: in vivo. An outline of the steps:
as §3

Data set [16] in a line: Volume of distribution at steady state in Nu/Nu Balb Harlan mouse at 10 mg/kg, iv. Type of data set: ADME, organism-based. Details: dose 10 mg/kg, route intravenous. The settings on record: in vivo, read-out: Vdss.
Data set [17] can be described thus: Cmax in Nu/Nu Balb Harlan mouse at 10 mg/kg, po. Type of data set: ADME, organism-based. Details: dose 10 mg/kg, route oral. As to conditions: in vivo.
Data set [18] can be described thus: AUC (0 to infinity) in Nu/Nu Balb Harlan mouse at 10 mg/kg, po. The settings on record: plasma. Details: time infinity, dose 10 mg/kg, route oral. Type of data set: ADME, organism-based.
Data set [19] in a line: Oral bioavailability in Nu/Nu Balb Harlan mouse at 10 mg/kg. Type of data set: ADME, organism-based. The settings on record: in vivo.
Data set [20] can be described thus: AUC (0 to infinity) in Nu/Nu Balb Harlan mouse at 10 mg/kg, iv. The format is ADME, organism-based. Details: time infinity, dose 10 mg/kg, route intravenous. The settings on record: plasma. An outline of the steps:
as §3

Sequence of Serine/threonine-protein kinase PLK1 (P53350 whole entry): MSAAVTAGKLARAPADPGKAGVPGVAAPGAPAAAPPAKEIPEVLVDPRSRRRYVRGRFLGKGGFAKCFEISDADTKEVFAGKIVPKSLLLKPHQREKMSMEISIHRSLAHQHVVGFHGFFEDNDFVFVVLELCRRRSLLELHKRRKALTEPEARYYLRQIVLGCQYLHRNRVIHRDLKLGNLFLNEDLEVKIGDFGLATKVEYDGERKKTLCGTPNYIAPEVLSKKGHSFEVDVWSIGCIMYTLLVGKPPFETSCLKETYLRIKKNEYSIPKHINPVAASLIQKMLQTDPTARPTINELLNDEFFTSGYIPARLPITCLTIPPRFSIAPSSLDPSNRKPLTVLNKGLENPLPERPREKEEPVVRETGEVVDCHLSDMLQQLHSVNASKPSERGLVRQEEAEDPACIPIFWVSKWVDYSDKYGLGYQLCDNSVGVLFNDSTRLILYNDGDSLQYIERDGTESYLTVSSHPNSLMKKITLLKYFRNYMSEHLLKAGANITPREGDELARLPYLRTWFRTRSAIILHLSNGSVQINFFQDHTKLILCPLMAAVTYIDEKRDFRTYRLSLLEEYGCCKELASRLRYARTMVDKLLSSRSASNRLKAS
Sequence of Serine/threonine-protein kinase PLK3 (Q9H4B4 whole entry): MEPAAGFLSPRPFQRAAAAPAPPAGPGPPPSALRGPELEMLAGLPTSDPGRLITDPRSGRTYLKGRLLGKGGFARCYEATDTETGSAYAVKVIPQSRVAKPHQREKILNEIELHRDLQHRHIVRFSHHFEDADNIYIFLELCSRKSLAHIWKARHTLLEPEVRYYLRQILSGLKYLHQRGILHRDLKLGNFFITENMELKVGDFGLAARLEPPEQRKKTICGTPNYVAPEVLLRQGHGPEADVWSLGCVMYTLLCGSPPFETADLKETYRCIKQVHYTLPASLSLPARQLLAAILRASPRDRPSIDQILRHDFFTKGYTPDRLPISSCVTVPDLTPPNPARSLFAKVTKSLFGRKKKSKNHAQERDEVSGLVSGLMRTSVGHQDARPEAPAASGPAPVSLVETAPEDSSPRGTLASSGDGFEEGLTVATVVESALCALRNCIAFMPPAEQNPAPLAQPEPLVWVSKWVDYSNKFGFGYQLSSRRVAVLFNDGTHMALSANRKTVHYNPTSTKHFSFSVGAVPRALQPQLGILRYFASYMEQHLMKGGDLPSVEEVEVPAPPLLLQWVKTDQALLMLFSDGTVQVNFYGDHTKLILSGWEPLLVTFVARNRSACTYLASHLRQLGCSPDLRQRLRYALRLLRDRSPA
Sequence of Serine/threonine-protein kinase PLK2 (Q9NYY3 whole entry): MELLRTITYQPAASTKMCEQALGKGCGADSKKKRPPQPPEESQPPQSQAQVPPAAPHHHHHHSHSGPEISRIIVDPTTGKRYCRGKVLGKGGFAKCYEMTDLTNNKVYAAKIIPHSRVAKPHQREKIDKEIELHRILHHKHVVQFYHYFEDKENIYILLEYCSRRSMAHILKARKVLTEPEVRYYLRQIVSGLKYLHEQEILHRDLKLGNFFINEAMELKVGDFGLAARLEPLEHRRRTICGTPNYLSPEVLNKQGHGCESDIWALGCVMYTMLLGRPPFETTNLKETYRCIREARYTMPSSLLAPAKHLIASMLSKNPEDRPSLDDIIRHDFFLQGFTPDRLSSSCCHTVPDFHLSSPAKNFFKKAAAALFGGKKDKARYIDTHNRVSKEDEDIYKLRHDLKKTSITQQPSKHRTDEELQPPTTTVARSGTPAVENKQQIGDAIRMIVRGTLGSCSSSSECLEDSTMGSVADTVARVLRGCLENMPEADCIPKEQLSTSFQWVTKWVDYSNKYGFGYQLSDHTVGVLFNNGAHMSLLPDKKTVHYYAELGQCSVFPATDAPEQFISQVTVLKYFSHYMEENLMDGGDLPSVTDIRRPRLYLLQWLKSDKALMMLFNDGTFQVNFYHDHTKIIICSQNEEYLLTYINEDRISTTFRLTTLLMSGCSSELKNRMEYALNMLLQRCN

By pIC50 is commonly meant −log10 of the IC50, conventionally taken in molar units. Read a low pIC50 as a high IC50. Regarding `CN1CCN(c2ccc(OC(F)(F)F)c(Nc3nccc(-c4cc(C(N)=O)cn4CC(F)(F)F)n3)c2)CC1`, the pIC50 in [1] was less than 5.00; in [2] it was less than 5.00; at Aurora kinase A, less than 5.00; in [3], less than 5.00; with A2780 [4] it was 6.96; in data set [5], 7.74.

With `CN1CCN(c2ccc(OC(F)(F)F)c(Nc3nccc(-c4cc(C(N)=O)cn4CCO)n3)c2)CC1`, the pIC50 in [1] is less than 5.00; in [2], less than 5.00; on Aurora kinase A, less than 5.00; in [3], less than 5.00; in the data set on A2780 [4] it was 5.60; in data set [5], 6.82.

Turning to `Cn1cc(C(N)=O)cc1-c1ccnc(Nc2cc(N3CCN(C(=O)OC(C)(C)C)CC3)ccc2OC(F)(F)F)n1`, the pIC50 in data set [1] is less than 5.00; in data set [2] it was less than 5.00; at Aurora kinase A it was less than 5.00; in data set [3], less than 5.00; with A2780 [4], 5.35; in data set [5], less than 5.00.

In the case of `CN1CCN(c2ccc(OC(F)(F)F)c(Nc3nccc(-c4cc(C(N)=O)cn4C)n3)c2)CC1`, the outcome with A2780 [6], in the data set with A2780 [7], with A2780 [8], in the data set on A2780 [9] and in the data set on A2780 [12] was Active. For the same compound, the Activity result in the data set on A2780 [10] and with A2780 [11] was “Dose-dependent effect” in each case.

On to `CN1CCN(c2ccc(OC(F)(F)F)c(Nc3nccc(-c4cc5c(n4CC(F)(F)F)CCNC5=O)n3)c2)CC1`, for which the pIC50 in data set [1] is less than 5.00; in data set [2] it was less than 5.00; against Aurora kinase A, less than 5.00; in data set [3] it was less than 5.00; in the data set on A2780 [4] it was 7.21; in data set [5], 7.55.

As for `Cn1cc(C(N)=O)cc1-c1ccnc(Nc2cc(N3CCNCC3)ccc2OC(F)(F)F)n1`, the pIC50 is less than 5.00 in [1]; less than 5.00 in data set [2]; less than 5.00 at Aurora kinase A; less than 5.00 in [3]; 6.21 in the data set with A2780 [4]; 7.74 in data set [5].

On to `CN1CCN(c2ccc(OC(F)(F)F)c(Nc3nccc(-c4cc(C(N)=O)cn4CCOC4CCCCO4)n3)c2)CC1` (stereo not given), for which the pIC50 in data set [1] was less than 5.00; in data set [2], less than 5.00; on Aurora kinase A it was less than 5.00; in data set [3], less than 5.00; in the data set with A2780 [4], 5.17; in data set [5], 6.57.

In the case of `CN1CCN(c2ccc(OC(F)(F)F)c(Nc3nccc(-c4cc5c(n4CCO)CCNC5=O)n3)c2)CC1`, the pIC50 in data set [1] is less than 5.00; in [2] it was less than 5.00; against Aurora kinase A it was less than 5.00; in data set [3] it was less than 5.00; in the data set on A2780 [4], 6.14; in [5] it was 6.99.

For the compound `Nc1nccc(-c2cc3c([nH]2)CCNC3=O)n1`, the pIC50 was 6.66 in data set [1], less than 5.00 on Aurora kinase A, 5.82 in the data set with A2780 [4] and 5.95 in [5].

As usually defined, the clearance is a measure of how efficiently the substance is removed, as volume per time. A higher clearance goes with efficient removal. As a reminder, the Cmax is the peak of the concentration-time curve. Broadly, the AUC(0-inf) is the area under the concentration-time curve extrapolated to infinity. Lower therefore signals less exposure. For orientation: bioavailability means the share of a dose that reaches the circulation, judged against a reference dose that is usually intravenous. Turning to `CN1CCN(c2ccc(OC(F)(F)F)c(Nc3nccc(-c4cc(C(N)=O)cn4C)n3)c2)CC1.O=C(O)C(F)(F)F`, the half-life in data set [13] was 1.7 h; in [15], 0.65 h. The clearance in data set [14] was found to be 74.7 mL/min/kg. Moreover, in data set [16], the Vd is 2.5 L/kg. In data set [17], this compound returned a Cmax of 760 nM. The AUC(0-inf) worked out at 1.92 µM·h in data set [18] and 5.41 µM·h in [20]. Also, the bioavailability in data set [19] worked out at 36%.

In the case of `CN1CCN(c2ccc(OC(F)(F)F)c(Nc3nccc(-c4cc5c(n4C)CCN(C(=O)OC(C)(C)C)C5=O)n3)c2)CC1`, the pIC50 was less than 5.00 in [1]; less than 5.00 in data set [2]; less than 5.00 against Aurora kinase A; less than 5.00 in data set [3]; 6.75 in the data set on A2780 [4]; 6.09 in data set [5].

`NC(=O)c1c[nH]c(-c2ccnc(N)n2)c1`: the pIC50 (in data set [1]; on Aurora kinase A; in data set [5]) was less than 5.00 in each case.
